Data published in ChEMBL document CHEMBL5352453, “Hit-to-lead optimization of a 2-aminobenzimidazole series as new candidates for chagas disease” (Eur J Med Chem, 2023).
pIC50: −log10 of the molar value.

What was measured:
[1] = Selectivity index, ratio of CC50 for cytotoxicity against human MRC5 cells to EC50 for Trypanosoma cruzi Tulahuen CL2 amastigotes expressing beta galactosidase infected in human MRC5 cells; assay type: toxicity, cell-based; settings: read-out: Selectivity Index
Outline: (§1)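 T. cruzi Tulahuen CL2 β-galactosidase strain grown in MRC-5 cells (MEM, 5% heat-inactivated FCS, 37 °C, 5% CO2). MRC-5 cells (4 x 10^3/well) plus parasites (4 x 10^4/well) exposed 7 days to 4-fold dilutions from 64 µM down; final DMSO <1%. CPRG with Nonidet added, absorbance at 540 nm after 4 h. IC50 calculated against untreated-infected (100%) and non-infected (0%) controls. SI = MRC-5 CC50/IC50.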

[2] = tested on: Trypanosoma cruzi; test: Antitrypanosomal activity against Trypanosoma cruzi Tulahuen CL2 amastigotes expressing beta galactosidase infected in human MRC5 cells assessed as reduction in parasite burden using chlorophenol red beta-D-galactopyranoside as substrate and measured after 7 days by spectrophotometric analysis; assay type: functional, organism-based; settings: Tulahuen CL2, MRC5, 168 h; outline: as §1
[3] = Metabolic stability in CD1 mouse liver microsomes assessed as intrinsic clearance measured upto 60 mins by LC-MS/MS analysis; assay type: ADME; settings: read-out: CLH
Outline: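 CD1 mouse liver microsomes at 0.25 mg/mL, compound at 0.5 µM, pH 7.4, 37 °C, started with NADPH. Sampled at 0, 5, 10, 20, 30 and 60 min and quenched with acetonitrile:methanol containing tolbutamide. Measured by LC-MS/MS; CLint (k × 1000/0.25, µL/min/mg) derived by non-linear regression of % remaining over time.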

[4] = tested on: Trypanosoma cruzi; test: Antitrypanosomal activity against intracellular Trypanosoma cruzi amastigote infected primary peritoneal mouse macrophages assessed as reduction in infection rate; assay type: functional
Outline: (§2)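 High-content imaging of primary mouse macrophages infected with T. cruzi. Counts both amastigotes per cell and percentage of infected cells. 96 h exposure, with maximal activity scored at 10 µM. IC50 and IC90 against intracellular amastigotes taken from the same 96 h incubation.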

[5] = Passive permeability of the compound at 10 uM at pH 6.5 to 7.4 donor portion/acceptor portion by PAPMA assay; assay type: ADME; settings: not told, read-out: permeability
Outline: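 PAMPA on pre-coated membranes. Donor holds 10 µM compound in PBS pH 6.5; acceptor holds PBS pH 7.4. Incubated 5 h at 37 °C. Donor, acceptor and initial donor samples quenched and quantified by LC-MS/MS to calculate effective permeability (Pe). Run in triplicate.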

[6] = Cytotoxicity against primary peritoneal mouse macrophages assessed as reduction in cell viability measured after 24 hrs by colorimetric assay; assay type: toxicity, cell-based, Peritoneal macrophage
[7] = tested on: Trypanosoma cruzi; test: Antitrypanosomal activity against intracellular Trypanosoma cruzi amastigote infected primary peritoneal mouse macrophages assessed as reduction in amastigote population; assay type: functional; set-up: concentration or dose not given beside the values; outline: as §2
[8] = Cytotoxicity against human HepG2 cells assessed as reduction in cell viability measured after 24 hrs by colorimetric assay; assay type: toxicity, cell-based
[9] = Cytotoxicity against mouse 3T3 cells assessed as reduction in cell viability measured after 24 hrs by colorimetric assay; assay type: toxicity, cell-based; settings: NIH3T3 cells
[10] = Kinetic solubility of the compound at pH 7.4 PBS buffer measured after 24 hrs shaken by LC-MS/MS analysis; assay type: physicochemical; settings: read-out: Kinetic_solubility
Outline: (§3)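 Compounds from 10 mM DMSO stocks diluted in PBS pH 7.4 or pH 2.0 to 250 µM final, 2.5% DMSO, in duplicate. Shaken 24 ± 1 h at 200 rpm, room temperature, then centrifuged to remove precipitate. Supernatant quantified by LC-MS/MS against per-compound calibration at 1–50 µM.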

[11] = tested on: Trypanosoma cruzi; test: Antitrypanosomal activity against intracellular Trypanosoma cruzi amastigote infected primary peritoneal mouse macrophages assessed as reduction in amastigote population measured after 96 hrs; assay type: functional, organism-based; settings: for pIC50: 96 h; for IC90: time 96 hrs; outline: as §2
[12] = Kinetic solubility of the compound at pH 2 PBS buffer measured after 24 hrs shaken by LC-MS/MS analysis; assay type: physicochemical; settings: read-out: Kinetic_solubility; outline: as §3
[13] = Cytotoxicity against rat L6 cells assessed as reduction in cell viability measured after 24 hrs by colorimetric assay; assay type: toxicity, cell-based
[14] = Cytotoxicity against human MRC5 cells assessed as reduction in cell viability measured after 24 hrs by colorimetric assay; assay type: toxicity, cell-based

`Cn1nccc1C(=O)Nc1nc2cc(CN3CCCC3)ccc2n1CC(F)(F)F` gave a selectivity ratio [1] of 2, a pIC50 [2] of 5.09 and a microsomal CLint [3] of 23 µL/min/mg.

With `N#Cc1ccc2nc(NC(=O)c3ncc(F)cc3F)n(CC(F)(F)F)c2c1` the selectivity ratio [1] was 3, the pIC50 [2] was 4.77 and the microsomal CLint [3] was 253 µL/min/mg.

For `N#Cc1ccc2nc(NC(=O)c3ccn(C4CC4)n3)n(CC(F)(F)F)c2c1`, the selectivity ratio [1] was > 15, the pIC50 [2] was 5.37 and the microsomal CLint [3] was 299 µL/min/mg.

For `Cn1nccc1C(=O)Nc1nc2cc(C(F)(F)F)cnc2n1CC(C)(C)C`, the selectivity ratio [1] was 7, the pIC50 [2] was 6.24 and the microsomal CLint [3] was 37 µL/min/mg.

In the case of `Cc1nnnn1CC(=O)Nc1nc2ccc(C#N)cc2n1CC(F)(F)F`, the selectivity ratio [1] was > 1, the pIC50 [2] was 4.30 and the microsomal CLint [3] was 23 µL/min/mg.

For `Cc1nc(C)c(C(=O)Nc2nc3ccc(C#N)cc3n2CC(F)(F)F)s1`, the selectivity ratio [1] was 14, the pIC50 [2] was 6.27 and the microsomal CLint [3] was 595 µL/min/mg.

`Cc1cc(C(=O)Nc2nc3ccc(C#N)cc3n2CC(F)(F)F)nn1C` gave a selectivity ratio [1] of 1, a pIC50 [2] of 4.19 and a microsomal CLint [3] of 181 µL/min/mg.

With `N#Cc1ccc2nc(NC(=O)c3ccccn3)n(CC(F)(F)F)c2c1` the selectivity ratio [1] was > 7, the pIC50 [2] was 5.03 and the microsomal CLint [3] was 236 µL/min/mg.

In the case of `COCCn1c(NC(=O)c2ccnn2C)nc2ccc(C#N)cc21`, the selectivity ratio [1] was > 7, the pIC50 [2] was 5.06 and the microsomal CLint [3] was 98 µL/min/mg.

In the case of `N#Cc1ccc2nc(NC(=O)c3cc(C(F)(F)F)n[nH]3)n(CC(F)F)c2c1`, the selectivity ratio [1] was 11, the pIC50 [2] was 6.31 and the microsomal CLint [3] was 70 µL/min/mg.

`Cn1ccc(C(=O)Nc2nc3ccc(C#N)cc3n2CC(F)(F)F)n1` showed a selectivity ratio [1] of 1, a pIC50 [2] of 4.19 and a microsomal CLint [3] of 73 µL/min/mg.

`Cn1nccc1C(=O)Nc1nc2cc(-c3ncco3)ccc2n1CC(F)(F)F` gave a selectivity ratio [1] of 1, a pIC50 [2] of 4.42 and a microsomal CLint [3] of 52.7 µL/min/mg.

In the case of `N#Cc1ccc2nc(NC(=O)c3cc(C(F)(F)F)n[nH]3)n(CC(F)(F)F)c2c1`, the “inhibition (INH)” value [4] was 97%, the selectivity ratio [1] was > 42 and the Papp at 10 µM [5] was 2 ×10⁻⁶ cm/s. For the same molecule, the CC50 at 24 h [6] was 25 µM, the Activity [7] was 99% and the pIC50 [2] was 5.82. The microsomal CLint [3] was 25 µL/min/mg, the CC50 at 24 h [8] was 1.8 µM and the CC50 at 24 h [9] was > 40 µM. For the same molecule, the solubility kinetic at 24 h [10] was < 1 µM, the pIC50 [11] was 6.24 and the IC90 [11] was 0.88 µM. For the same molecule, the solubility kinetic at 24 h [12] was < 1 µM, the CC50 at 24 h [13] was 12 µM and the CC50 at 24 h [14] was > 64 µM.

For `CN1CCC(n2c(NC(=O)c3ccnn3C)nc3ccc(C#N)cc32)CC1`, the selectivity ratio [1] was > 2, the pIC50 [2] was 4.47 and the microsomal CLint [3] was 72 µL/min/mg.

Molecule `Cn1nc(C(=O)Nc2nc3ccc(C#N)cc3n2CC(F)(F)F)cc1C(F)(F)F` has a selectivity ratio [1] of 1, a pIC50 [2] of 4.19 and a microsomal CLint [3] of 77 µL/min/mg.

`CS(=O)(=O)c1ccc2c(c1)nc(NC(=O)c1ccnc(C(F)(F)F)c1)n2CC(F)(F)F` gave a selectivity ratio [1] of 5, a pIC50 [2] of 6.26 and a microsomal CLint [3] of 23 µL/min/mg.

Molecule `Cn1nccc1C(=O)Nc1nc2cncnc2n1CC(F)(F)F` has a selectivity ratio [1] of 3, a pIC50 [2] of 5.09 and a microsomal CLint [3] of 24 µL/min/mg.

In the case of `N#Cc1ccc2nc(NC(=O)c3ccc(C(F)(F)F)nc3)n(CC(F)(F)F)c2c1`, the “inhibition (INH)” value [4] was 98%, the selectivity ratio [1] was > 25 and the Papp at 10 µM [5] was 5.4 ×10⁻⁶ cm/s. For the same molecule, the CC50 at 24 h [6] was 8 µM, the Activity [7] was 99% and the pIC50 [2] was 5.59. For the same molecule, the microsomal CLint [3] was 18 µL/min/mg, the CC50 at 24 h [8] was 1.1 µM and the CC50 at 24 h [9] was > 40 µM. The solubility kinetic at 24 h [10] was < 1 µM, the pIC50 [11] was 6.72 and the IC90 [11] was 0.57 µM. The solubility kinetic at 24 h [12] was < 1 µM, the CC50 at 24 h [13] was 18 µM and the CC50 at 24 h [14] was > 64 µM.

`N#Cc1ccc2nc(NC(=O)Cn3cccn3)n(CC(F)(F)F)c2c1` showed a selectivity ratio [1] of 9, a pIC50 [2] of 5.18 and a microsomal CLint [3] of 36 µL/min/mg.

`Cc1nn[nH]c1C(=O)Nc1nc2ccc(C#N)cc2n1CC(F)(F)F` showed a selectivity ratio [1] of 1, a pIC50 [2] of 4.19 and a microsomal CLint [3] of 141 µL/min/mg.
